Data taken from ChEMBL document CHEMBL1149101, “New antibacterial agents derived from the DNA gyrase inhibitor cyclothialidine” (J Med Chem, 2004).
Values after ≈ are worked out from the molar mass of the structure shown.

Tests used:
Neisseria meningitidis = assay: Minimum inhibitory concentration against Neisseria meningitides 69480; type: functional
Procedure, shortened: (§1)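 Agar dilution per NCCLS in BB2 agar + 1% Isovitalex + 7.5% sheep blood + menadione, compound added to melted medium at 50 °C. About 10⁴ CFU/spot from diluted overnight cultures, multipoint-inoculated.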

[1] = target: DNA gyrase (Escherichia coli) (UniProt P0AES6+P0AES4)
Micrococcus luteus = assay: Minimum inhibitory concentration against Micrococcus luteus ATCC 8340; type: functional; procedure, shortened: as §1
Streptococcus pyogenes = assay: Minimum inhibitory concentration against Streptococcus pyogenes b15
Staphylococcus aureus [2] = assay: Minimum inhibitory concentration against Staphylococcus aureus 887; type: functional; procedure, shortened: as §1
Staphylococcus aureus [3] = assay: Minimum inhibitory concentration against Staphylococcus aureus ATCC 25923; type: functional
Procedure, shortened: (§2)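 NCCLS agar dilution on Mueller–Hinton agar, compound incorporated into melted medium at 50 °C. Inoculum about 10⁴ CFU/spot from diluted overnight cultures, multipoint-applied.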

Staphylococcus aureus [4] = assay: Minimum inhibitory concentration against Staphylococcus aureus Smith; type: functional; procedure, shortened: as §2
Enterococcus faecalis = assay: Minimum inhibitory concentration against Enterococcus faecalis 6; type: functional; procedure, shortened: as §2
[5] = system: Staphylococcus epidermidis; assay: Minimum inhibitory concentration against Staphylococcus epidermidis 16/2; type: functional; procedure, shortened: as §2
[6] = system: Stenotrophomonas maltophilia; assay: Minimum inhibitory concentration against Xanthomonas maltophilia AC739; type: functional; procedure, shortened: as §2
Escherichia coli = assay: Minimum inhibitory concentration against Escherichia coli 25922; type: functional; procedure, shortened: as §2
[7] = Streptococcus pyogenes, read-out: MIC
[8] = Staphylococcus aureus, ATCC 25923, read-out: MIC
[9] = Staphylococcus aureus, read-out: MIC

SMILES	MIC (Neisseria meningitidis) [µg/mL]	MNEC [1] [µg/mL]	MIC (Micrococcus luteus) [µg/mL]	MIC (Streptococcus pyogenes; [7]) [µg/mL]	MIC (Staphylococcus aureus [2]) [µg/mL]	also measured
COC(=O)[C@@H]1CSCc2c(OC)cc(O)c(C)c2C(=O)OCC(NC(=O)OC(C)(C)C)C(=O)N1 (some centres undefined)	128 (≈ 257 µM)	> 1	> 128			
COC(=O)[C@@H]1CSCc2c(N)cccc2C(=O)OCC(NC(=O)[C@H](CO)NC(=O)OC(C)(C)C)C(=O)N1 (some centres undefined)	> 128	> 100	> 128			
COC(=O)[C@@H]1CSCc2c(O)cc(O)c(C)c2C(=O)OC[C@H](NC(=O)OC(C)(C)C)C(=O)N1	128 (≈ 264 µM)	10	128 (≈ 264 µM)			
COC(=O)[C@@H]1CSCc2c(O)cc(OC)c(C)c2C(=O)OCCCCCCCCC(=O)N1		> 1				
COC(=O)[C@@H]1CSCc2c(O)cccc2C(=O)OCC(NC(=O)[C@H](CO)NC(=O)OC(C)(C)C)C(=O)N1 (some centres undefined)	32 (≈ 59.1 µM)	0.4	64 (≈ 118 µM)			
COC(=O)[C@@H]1CSCc2c(O)cc(O)c(C)c2C(=O)OC[C@H](NC(=O)[C@@H]2CCCN2C(=O)OC(C)(C)C)C(=O)N1		2.5	64 (≈ 110 µM)	> 64	> 64	
COc1cc(O)c2c(c1C)C(=O)OCCC/C(S)=N/[C@H](c1nc(C)no1)CSC2		0.004				
COc1cc(O)c2c(c1C)C(=O)OC[C@H](NC(=O)OC(C)(C)C)C(=O)N[C@H](CO)CSC2	64 (≈ 136 µM)	2.5	64 (≈ 136 µM)	64 (≈ 136 µM)	> 64	
Cc1c(O)cc(O)c2c1C(=O)OCCC(=O)NCCSC2		20	> 128			
COC(=O)[C@@H]1CSCc2c(O)cc(OC)c(C)c2C(=O)OCCCCC/C(S)=N/1		0.5				MIC (Staphylococcus aureus [3]; [8]): 32 µg/mL (≈ 72.5 µM); MIC (Staphylococcus aureus [4]; [9]): 16 µg/mL (≈ 36.2 µM)
COC(=O)[C@@H]1CSCc2c(O)cc(O)c(C)c2C(=O)OCC(NC(=O)CCO)C(=O)N1 (some centres undefined)		0.2	16 (≈ 35.1 µM)	> 64	> 64	
COC(=O)[C@@H]1CSCc2c(O)cc(OC)c(C)c2C(=O)OCCCC(=O)N1		2				MIC (Staphylococcus aureus [3]; [8]): 64 µg/mL (≈ 161 µM); MIC (Staphylococcus aureus [4]; [9]): 32 µg/mL (≈ 80.5 µM)
COC(=O)[C@@H]1CSCc2c(O)cc(OC)c(C)c2C(=O)OC/C(S)=N/1		0.2				MIC (Staphylococcus aureus [3]; [8]): > 64 µg/mL; MIC (Staphylococcus aureus [4]; [9]): > 64 µg/mL
COC(=O)[C@@H]1CSCc2c(O)cc(OC)c(C)c2C(=O)OC[C@H](C)C(=O)N1	8 (≈ 20.1 µM)	0.4	16 (≈ 40.3 µM)	16 (≈ 40.3 µM)	16 (≈ 40.3 µM)	
COc1cc(O)c2c(c1C)C(=O)CCCCC/C(S)=N/[C@H](c1nc(CNC(C)C)no1)CSC2.Cl		0.002				
COC(=O)[C@@H]1CSCc2c(O)cc(O)c(C)c2C(=O)OCC(NC(=O)OC(C)(C)C)C(=O)N1 (some centres undefined)	16 (≈ 33 µM)	0.2	16 (≈ 33 µM)	32 (≈ 66 µM)	> 64	MIC (Enterococcus faecalis): 64 µg/mL (≈ 132 µM); MIC (Streptococcus pyogenes): 64 µg/mL (≈ 132 µM); MIC (Staphylococcus aureus [3]; [8]): > 64 µg/mL; MIC [5]: 64 µg/mL (≈ 132 µM); MIC (Staphylococcus aureus [4]; [9]): 128 µg/mL (≈ 264 µM); MIC [6]: > 64 µg/mL; MIC (Escherichia coli): > 64 µg/mL
COC(=O)[C@@H]1CSCc2c(O)cc(OC)c(C)c2C(=O)OCCCCCC(=O)N1		2				MIC (Staphylococcus aureus [3]; [8]): > 64 µg/mL; MIC (Staphylococcus aureus [4]; [9]): 32 µg/mL (≈ 75.2 µM)
COC(=O)[C@@H]1CSCc2c(O)cc(O)c(C)c2C(=O)OCCC(=O)N1	32 (≈ 86.6 µM)	0.25	16 (≈ 43.3 µM)			
COC(=O)[C@@H]1CSCc2c(O)cc(O)c(C)c2C(=O)OCC(NC(=O)[C@@H]2C(O)CCN2C(=O)OC(C)(C)C)C(=O)N1 (some centres undefined)	64 (≈ 107 µM)	0.05	8 (≈ 13.4 µM)	32 (≈ 53.5 µM)	> 64	
COc1cc(O)c2c(c1C)C(=O)OC[C@H](NC(=O)OC(C)(C)C)C(=O)N[C@H](C(N)=O)CSC2	4 (≈ 8.27 µM)	0.1	16 (≈ 33.1 µM)	16 (≈ 33.1 µM)	> 64	
C=CCNC(=O)[C@@H]1CSCc2c(O)cc(OC)c(C)c2C(=O)OC[C@H](NC(=O)OC(C)(C)C)C(=O)N1	4 (≈ 7.64 µM)	0.1	8 (≈ 15.3 µM)	16 (≈ 30.6 µM)	16 (≈ 30.6 µM)	
COC(=O)[C@@H]1CSCc2c(O)cc(OC)c(C)c2C(=O)OCC/C(S)=N/1		0.05		4 (≈ 10 µM)		MIC (Enterococcus faecalis): 4 µg/mL (≈ 10 µM); MIC (Staphylococcus aureus [3]): 2 µg/mL (≈ 5.01 µM); MIC (Staphylococcus aureus [3]; [8]): 2 µg/mL (≈ 5.01 µM); MIC [5]: 0.5 µg/mL (≈ 1.25 µM); MIC (Staphylococcus aureus [4]): 2 µg/mL (≈ 5.01 µM); MIC (Staphylococcus aureus [4]; [9]): 2 µg/mL (≈ 5.01 µM); MIC [6]: 8 µg/mL (≈ 20 µM); MIC (Escherichia coli): > 64 µg/mL
COC(=O)[C@@H]1CSCc2c(O)cc(OC)c(C)c2C(=O)OCCCCCCCC/C(S)=N/1		> 1				
COC(=O)[C@@H]1CSCc2c(O)cc(OC)c(C)c2C(=O)OCCCCCC/C(S)=N/1		0.5				MIC (Staphylococcus aureus [3]; [8]): 16 µg/mL (≈ 35.1 µM); MIC (Staphylococcus aureus [4]; [9]): 16 µg/mL (≈ 35.1 µM)
COC(=O)[C@H]1CSCc2c(O)cc(O)c(C)c2C(=O)OC[C@H](NC(=O)OC(C)(C)C)C(=O)N1	128 (≈ 264 µM)	4	128 (≈ 264 µM)			
